Most compounds without a hit are left out; they make up all but 1.9% or so of the library.
Rad51 HR inh = human RAD51 strand exchange inhibitors, primary screen, biochemical, fluorescence; DNA repair protein RAD51 homolog 1 (Homo sapiens), Q06609; hRad51 DNA strand exchange, fluorescence dequenching; inhibition, % at 10 µM; actives 0.085% (n = 200,000); AID 1385, 2008;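 active means inhibition above 40% at the single screening dose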;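 further: 0% = DMSO control wells and 100% = blanks with heterologous ssDNA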
Target sequence (Q06609 whole entry, looked up): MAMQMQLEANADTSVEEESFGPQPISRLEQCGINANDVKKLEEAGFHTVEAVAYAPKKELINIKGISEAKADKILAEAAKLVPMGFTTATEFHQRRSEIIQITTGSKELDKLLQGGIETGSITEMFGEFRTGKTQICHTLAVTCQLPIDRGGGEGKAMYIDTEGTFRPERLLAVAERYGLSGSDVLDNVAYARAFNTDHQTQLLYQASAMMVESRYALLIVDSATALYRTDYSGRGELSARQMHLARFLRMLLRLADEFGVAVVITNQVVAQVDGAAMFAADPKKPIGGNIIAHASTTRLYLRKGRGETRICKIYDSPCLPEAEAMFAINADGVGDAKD
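System: hRad51 filaments on single-stranded DNA; reagent: Fluorescein- and BHQ1-tagged 47-mer duplex; compound dosing: one concentration, 10 µM final; timing: filaments 15 min 37 °C, then compound 30 min; measured by: fluorescein emission 520 nm, excitation 485 nm; benchmarks: per-plate controls and blanks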
TAG inh = inhibitors of triacylglycerol accumulation, primary screen, cell-based, uHTS, fluorescence, H9c2. H9c2 cells, Nile Red lipid (TAG) fluorescence; cells loaded with 200 µM oleic acid. inhibition, % at 12.5 µM. actives 0.66% (n = 230,000);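 active means pattern-corrected inhibition of lipid staining of at least 50% with the nuclear-stain viability signal not falling by more than 50%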;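 further: 0% = DMSO wells and 100% = triacsin C control wells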
GAA850 FXN act = FXN promoter activators, primary screen, cell-based, luciferase luminescence, HEK293 lucGAA850; HEK293 lucGAA850 FXN promoter luciferase reporter, 24 h; percent of 10 µM SAHA response; activation, % at 6 µM; actives 0.56% (n = 360,000);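 active means activation above the average of all compounds screened plus 3 SD, cutoff fixed separately per campaign, cut at about 7.5% in these data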;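 further: 0% = DMSO wells and 100% = 10 µM SAHA wells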
Hsp70 activator = Hsp70 transcriptional activators, primary screen, cell-based, HeLa, Hsp70 promoter luciferase, luminescence, 10 µM | HeLa Hsp70 promoter luciferase reporter; scaled: vehicle 0, proteasome-inhibitor control 100% | activation, % at 10 µM | actives 0.04% (n = 200,000);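 active means activation above the mean across all tested compounds plus 3 SD, cutoff set per campaign, cut at about 5.5% in these data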;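 further: 100% = MG132 at 30 µM as the positive control and 0% = DMSO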
HIF activator = HIF pathway transcriptional activators, primary screen, cell-based, U2OS HRE-luciferase, luminescence; actives 0.32% (n = 300,000); U2OS HRE-luciferase reporter; normalized: DMSO 0%, desferrioxamine 100%; activation, % at 7.5 µM (by protocol);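 active means mean activation of at least 10% of the iron chelator positive control signal, with at least half of replicates also reaching 10%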
ABHD5 PLIN5 PPI = ABHD5-PLIN5 interaction inhibitors, primary screen, cell lysate, split luciferase complementation, luminescence | Perilipin-5 (Homo sapiens) + 1-acylglycerol-3-phosphate O-acyltransferase ABHD5 (Homo … | actives 0.78% (n = 360,000) | inhibition, % at 4 µM | AID 602281, 2012 | Split G. princeps luciferase complementation, 4 h;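 active means inhibition above the mean inhibition across every tested compound plus 3 SD, cut at about 22% in these data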;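 further: 0% = DMSO only wells and the 100% control is not disclosed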
ABHD5 PLIN5 conf = ABHD5-PLIN5 interaction inhibitors, confirmation, biochemical, luminescence | AID 651612, 2012 | shares compounds with ABHD5 PLIN5 PPI | inhibition, % at 4 µM | actives 67% (n = 2,200); in the data active means inhibition above about 23%;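 further: 0% = DMSO vehicle wells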
HNF4 split-luc = HNF4 dimerization inhibitors, counter-screen for ABHD5-PLIN5 interaction inhibitor project, biochemical, split-luciferase complementation, luminescence; actives 77% (n = 2,200); AID 651674, 2012; shares compounds with ABHD5 PLIN5 PPI; inhibition, % at 4 µM;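 active means mean inhibition across replicate wells exceeding the computed hit threshold, cut at about 13% in these data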;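 further: light from luciferase halves that rejoin when HNF4 fusion proteins dimerize; 0% = DMSO only wells and the 100% control is not given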
The depositor's hits bear a star; / = not tested or not shown.

SMILES	Rad51 HR inh	TAG inh	GAA850 FXN act	Hsp70 activator	HIF activator	ABHD5 PLIN5 PPI	ABHD5 PLIN5 conf	HNF4 split-luc
CC(=O)OCCNc1cc(Sc2nc3ccccc3[nH]2)c2nonc2c1[N+](=O)[O-]	-6	/	1	0	1	60*	71*	112*
O=C(N/N=C/C=C/c1ccco1)/C(=C/c1ccccc1)NC(=O)c1ccccc1	/	/	2	0	0	33*	52*	49*
CCCNS(=O)(=O)c1ccc(CCC(=O)Nc2cc(Cl)ccc2Oc2ccccc2)cc1	-1	46	-2	0	-1	-1	/	/
Cn1nc(C(=O)Nc2cc(Cl)ccc2N2CCCC2)c2ccccc2c1=O	/	5	3	/	/	-2	/	/
CNC[C@H](Cc1ccccc1)NC[C@@H](Cc1cccc2ccccc12)NCCc1ccc(C)cc1	/	138*	0	/	1	39*	5	14*
CCOc1ccccc1C(c1c(O)nc(SC)[nH]c1=O)c1c(O)nc(SC)[nH]c1=O	/	-5	0	/	0	6	/	/
Cc1c(C(=O)N(Cc2ccco2)Cc2cccs2)oc2ccccc12	/	-6	3	/	/	28*	20	15*
CCOC(=O)/C(C)=N/NC(=O)c1ccc([N+](=O)[O-])cc1	3	10	3	0	0	-7	/	/
CSCCC(c1nc2ccccc2[nH]1)n1c(=O)c(-c2ccco2)nc2ccccc21 (stereo unspecified)	/	/	/	/	/	34*	34*	40*
Cc1c(NC(=O)CSc2nc3ccccc3c(=O)n2C(C)C)c(=O)n(-c2ccccc2)n1C	/	-12	0	/	/	-4	/	/
Cc1cccc(C)c1NC(=O)C(C1CC1)n1c(=O)c(-c2ccco2)nc2ccccc21 (stereo unspecified)	/	/	/	/	/	61*	43*	25*
CC1(C)Oc2ccc3ccc(=O)oc3c2C(/C=N/O)=C1Cl	/	/	1	/	0	-2	/	/
O=C(O)CCS(=O)(=O)c1nc(-c2cccs2)cc(C(F)(F)F)n1	/	/	3	0	0	28*	59*	66*
COC(=O)c1ccc2nc(-c3ccco3)c(Cc3ccccc3C(F)(F)F)n2c1	/	/	/	/	/	52*	24*	66*
COc1cc(-c2cc(C(=O)Nc3ccc(N4CCOCC4)cc3)c3ccccc3n2)cc(OC)c1OC	13	9	-4	/	0	24*	8	0
CCOC(=O)C1CCN(CC(O)COc2ccc(S(=O)(=O)N3CCCC3)cc2[N+](=O)[O-])CC1 (stereo unspecified)	/	4	-3	/	/	5	/	/
Cc1ccc(C(=O)/C=C/c2cc(Br)cc(Br)c2O)o1	/	/	2	/	-1	30*	59*	25*
CCCCCNC(=O)C(c1ccc(-c2ccccc2)cc1)n1c(=O)c(-c2ccccc2)nc2ccccc21 (stereo unspecified)	/	/	/	/	/	-3	/	/
CCOC(=O)C1(C(=O)OCC)COC(=O)C1CN1Cc2cc3ccccc3nc2C1 (stereo unspecified)	/	-4	0	/	/	46*	29*	89*
COC(C/C=C/C(=O)COCc1ccccc1)OC	1	/	-1	/	2	24*	46*	43*
CCCCN1C(=N)N([C@@H](CCC)CN2CCC[C@H]2CN2C(N)=NC[C@@H]2Cc2ccccc2)C[C@H]1Cc1ccccc1	/	-15	0	/	/	-3	/	/
COc1ccc(S(=O)(=O)CC(=O)c2cc3cc(Br)ccc3oc2=O)cc1	/	/	1	/	0	33*	70*	53*
COc1ccc(C=CC(=O)c2ccc3cc(OC)c(OC)cc3c2)cc1OC	/	17	-3	/	/	41*	41*	26*
Cc1ccc(S(=O)(=O)N2C[C@@]3(O)Cn4c(=O)ccc(=O)n4C[C@@]3(OC(=O)NCC3CCCCC3)C2)cc1	/	/	/	/	/	37*	58*	2
Cc1cc(C)c2sc(N(CCCN(C)C)C(=O)c3ccc(Br)s3)nc2c1	1	28	0	0	0	23*	17	9
SMILES	Rad51 HR inh	TAG inh	GAA850 FXN act	Hsp70 activator	HIF activator	ABHD5 PLIN5 PPI	ABHD5 PLIN5 conf	HNF4 split-luc
Cc1ccc(C(=O)CCC(=O)OCC(=O)N2CCN(S(=O)(=O)c3ccc(C)cc3C)CC2)cc1	/	-11	2	/	/	4	/	/
O=C(O)C(=Cc1cccc([N+](=O)[O-])c1)c1ccccc1	/	-4	1	/	/	7	/	/
COc1ccc(CCNC(=O)c2cccs2)cc1OC	-2	-1	2	0	-1	7	/	/
CCOc1ccc(Nc2nnc(Cc3ccc(OC)cc3)c(=O)[nH]2)cc1	18	-19	-2	0	-1	3	/	/
O=S(=O)(Nc1ccc(C(O)(C(F)(F)F)C(F)(F)F)cc1)c1ccc(Cl)c2nonc12	/	4	1	/	/	42*	51*	48*
Cc1ccc(S(=O)(=O)c2ncccc2[N+](=O)[O-])cc1	/	/	-6	/	-24	43*	55*	70*
Cc1cccc(-c2nnc(C(C)Nc3cccc(C(=O)NC4CC4)c3)o2)c1 (stereo unspecified)	/	-5	1	/	/	-9	/	/
CCC(C)NCCCCOc1cc(C)cc(C(C)C)c1 (stereo unspecified)	23	19	2	0	0	9	/	/
O=c1c(Br)ccc(Br)cc1Br	/	99*	-16	/	/	84*	101*	111*
COc1ccc(CNC(=O)CCS(=O)(=O)Cc2cccc(Cl)c2)c(OC)c1	-11	-8	0	0	0	2	/	/
O=C1c2ccccc2CCC12OC2c1ccncc1 (stereo unspecified)	/	9	2	/	/	-1	/	/
O=C(CC(O)CCc1ccccc1)c1ccc(O)cc1 (stereo unspecified)	/	/	3	/	/	2	/	/
Cc1cccc(C)c1OCc1cn(CC(=O)c2ccc(O)cc2)nn1	/	-8	2	/	/	45*	66*	37*
COC(=O)[C@@]12C[C@@H](CC(=O)N3CCSCC3)C(=O)N(Cc3cccc4ccccc34)C1=CCC(C)(C)C2	/	/	/	/	/	5	/	/
Cc1ccc(S(=O)(=O)CC2CSc3nc4ccccc4n32)cc1 (stereo unspecified)	7	/	-4	0	-1	-6	/	/
CCN1c2ccccc2NC2N=C(OC)C(c3ccccc3)C21 (stereo unspecified)	6	/	-5	0	0	48*	5	13*

Screens: PubChem, several laboratories
